# From ChEMBL document CHEMBL4038305, “Benzoxaborole Antimalarial Agents. Part 5. Lead Optimization of Novel Amide Pyrazinyloxy Benzoxaboroles and Identification of a Preclinical Candidate” (J Med Chem, 2017)
# Activity calls are given as the source filed them. The calls are words filed in the database; no cut-off is given here.
# Legend:
# Rattus norvegicus [1] = experiment: Genotoxicity in rat assessed as micronuclei in polychromatic erythrocyte cells in bone marrow at 500 to 2000 mg/kg administered via oral gavage measured after 24 to 48 hrs post dose by micronucleus assay; format: toxicity, organism-based; settings: in vivo
# Plasmodium berghei [2] = experiment: Antimalarial activity against Plasmodium berghei infected in Swiss Webster mouse assessed as mouse survival rate at 1 mg/kg administered once daily via oral gavage for 4 consecutive days beginning 1 hr after infection measured on day 4 post infection relative to control; format: functional
# Summary of the method: (§1)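 Mice given an intraperitoneal injection of P. berghei-infected erythrocytes taken from a previously infected animal. Oral dosing once daily for 4 consecutive days, starting 1 h after infection. Vehicle: polyethylene glycol 300/propylene glycol/water (weight ratio 55/25/20). Percent survival recorded daily from day 4 to day 20. Chloroquine 30 mg/kg and vehicle-only groups served as controls.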
# Plasmodium berghei [3] = experiment: Antimalarial activity against Plasmodium berghei infected in Swiss Webster mouse assessed as mouse survival rate at 0.3 mg/kg administered once daily via oral gavage for 4 consecutive days beginning 1 hr after infection measured on day 6 post infection relative to control; format: functional; summary of the method: as §1
# Plasmodium berghei [4] = experiment: Antimalarial activity against Plasmodium berghei infected in Swiss Webster mouse assessed as mouse survival rate at 1 mg/kg administered once daily via oral gavage for 4 consecutive days beginning 1 hr after infection measured on day 6 post infection relative to control; format: functional; summary of the method: as §1
# Plasmodium berghei [5] = experiment: Antimalarial activity against Plasmodium berghei infected in Swiss Webster mouse assessed as mouse survival rate at 11 mg/kg administered once daily via oral gavage for 4 consecutive days beginning 1 hr after infection measured on day 12 post infection relative to control; format: functional; summary of the method: as §1
# Salmonella typhimurium [6] = experiment: Genotoxicity in Salmonella typhimurium TA98 assessed as number of revertants per plate at 500 ug/plate in absence of rat liver S9 fraction by Ames test (reference value: 14 +/- 6); format: toxicity; settings: salmonella enterica subsp. enterica serovar typhimurium
# Escherichia coli [7] = experiment: Genotoxicity in Escherichia coli WP2uvrA assessed as number of revertants per plate at 500 ug/plate in absence of rat liver S9 fraction by Ames test (reference value: 45 +/- 9); format: toxicity
# Salmonella typhimurium [8] = experiment: Genotoxicity in Salmonella typhimurium TA1535 assessed as number of revertants per plate at 15 ug/plate in absence of rat liver S9 fraction by Ames test (reference value: 10 +/- 3); format: toxicity; settings: salmonella enterica subsp. enterica serovar typhimurium
# [9] = Terminal half life in Beagle dog at 5 mg/kg, iv by HPLC/MS analysis; format: ADME, organism-based, Canis lupus familiaris; settings: in vivo, read-out: beta t1/2 (converted)
# Summary of the method: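 Female CD-1 mice, male SD rats or beagle dogs given 5 mg/kg by iv injection or oral gavage. Formulation was PEG300/propylene glycol/water 55/25/20, pH 6. Blood samples analysed by HPLC–MS/MS; parameters include AUC0-inf extrapolated to infinity and terminal half-life.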
# Lymphocyte [10] = experiment: Genotoxicity in human lymphocytes assessed as increase in frequency of micronucleated cells at 160 ug/mL after 3 hrs in presence of rat liver S9 fraction by micronucleus assay (reference value: 0.63%); format: toxicity, cell-based; settings: s9, 3 h
# Escherichia coli [11] = experiment: Genotoxicity in Escherichia coli WP2uvrA assessed as number of revertants per plate at 5000 ug/plate in absence of rat liver S9 fraction by Ames test (reference value: 45 +/- 9); format: toxicity
# Salmonella typhimurium [12] = experiment: Genotoxicity in Salmonella typhimurium TA1535 assessed as number of revertants per plate at 1.5 ug/plate in presence of rat liver S9 fraction by Ames test (reference value: 10); format: toxicity; settings: salmonella enterica subsp. enterica serovar typhimurium
# Salmonella typhimurium [13] = experiment: Genotoxicity in Salmonella typhimurium TA98 assessed as number of revertants per plate at 1500 ug/plate in absence of rat liver S9 fraction by Ames test (reference value: 14 +/- 6); format: toxicity; settings: salmonella enterica subsp. enterica serovar typhimurium
# Plasmodium falciparum [14] = experiment: Antimalarial activity against Plasmodium falciparum TM90C2B infected in human erythrocytes assessed as reduction in [3H]-hypoxanthine incorporation preincubated for 24 hrs followed by [3H]-hypoxanthine addition measured after 24 hrs by scintillation counting method; format: functional, cell-based
# Rattus norvegicus [15] = experiment: Genotoxicity in rat assessed as micronucleated polychromatic erythrocytes in bone marrow at 2000 mg/kg administered via oral gavage measured after 48 hrs post dose by micronucleus assay (reference value: 0.10 +/- 0.01%); format: toxicity, organism-based; settings: in vivo
# Rattus norvegicus [16] = experiment: Genotoxicity in rat assessed as change in polychromatic erythrocytes in bone marrow at 2000 mg/kg administered via oral gavage measured after 48 hrs post dose by micronucleus assay relative to control; format: toxicity, organism-based; settings: in vivo
# Salmonella typhimurium [17] = experiment: Genotoxicity in Salmonella typhimurium TA100 assessed as number of revertants per plate at 50 ug/plate in absence of rat liver S9 fraction by Ames test (reference value: 154 +/- 9); format: toxicity; settings: salmonella enterica subsp. enterica serovar typhimurium
# Lymphocyte [18] = experiment: Genotoxicity in human lymphocytes assessed as replication index at 160 ug/mL after 28 hrs in absence of rat liver S9 fraction by micronucleus assay relative to control; format: toxicity, cell-based
# Summary of the method: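 Human lymphocytes exposed for 3 h with or without rat liver S9, or 28 h without S9, with 1% DMSO as vehicle control. Replication index = (binucleated + 2 × multinucleated cells)/total cells. Cytotoxicity (%) = 100 − (RI treated/RI vehicle) × 100.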
# Salmonella typhimurium [19] = experiment: Genotoxicity in Salmonella typhimurium TA98 assessed as number of revertants per plate at 1500 ug/plate in presence of rat liver S9 fraction by Ames test (reference value: 19 +/- 8); format: toxicity; settings: salmonella enterica subsp. enterica serovar typhimurium
# [20] = Clearance in Sprague-Dawley rat at 5 mg/kg, iv by HPLC/MS analysis; format: ADME, organism-based; settings: in vivo
# Summary of the method: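 Female CD-1 mice, male SD rats and beagle dogs received 5 mg/kg either iv or by oral gavage. Vehicle was PEG 300/propylene glycol/water (55/25/20, pH 6). Blood was sampled and drug measured by HPLC-MS/MS.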
# Lymphocyte [21] = experiment: Genotoxicity in human lymphocytes assessed as increase in frequency of micronucleated cells at 80 ug/mL after 3 hrs in absence of rat liver S9 fraction by micronucleus assay (reference value: 0.99%); format: toxicity, cell-based
# Plasmodium falciparum [22] = experiment: Antimalarial activity against Plasmodium falciparum 3D7 0087/N9 infected in NOD/SCID IL2R gamma null mouse assessed as decrease in parasitemia at 0.3 to 75 mg/kg up to 7 days post infection; format: functional, organism-based
# Summary of the method: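 Human-erythrocyte-engrafted NODscidIL2Rγnull mice carrying P. falciparum Pf3D70087/N9 in peripheral blood; compound given orally once daily for four consecutive days.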
# Escherichia coli [23] = experiment: Genotoxicity in Escherichia coli WP2uvrA assessed as number of revertants per plate at 1500 ug/plate in presence of rat liver S9 fraction by Ames test (reference value: 42 +/- 6); format: toxicity
# [24] = AUC (0 to infinity) in Beagle dog at 5 mg/kg, iv by HPLC/MS analysis; format: ADME, organism-based, Canis lupus familiaris; design: dose 5 mg/kg, time infinity, route intravenous; settings: in vivo
# Salmonella typhimurium [25] = experiment: Genotoxicity in Salmonella typhimurium TA98 assessed as number of revertants per plate at 15 ug/plate in presence of rat liver S9 fraction by Ames test (reference value: 19 +/- 8); format: toxicity; settings: salmonella enterica subsp. enterica serovar typhimurium
# Rattus norvegicus [26] = experiment: Genotoxicity in rat assessed as change in polychromatic erythrocytes in bone marrow at 500 mg/kg administered via oral gavage measured after 24 hrs post dose by micronucleus assay relative to control; format: toxicity, organism-based; settings: in vivo
# Lymphocyte [27] = experiment: Genotoxicity in human lymphocytes assessed as increase in frequency of micronucleated cells at 40 ug/mL after 28 hrs in absence of rat liver S9 fraction by micronucleus assay (reference value: 0.74%); format: toxicity, cell-based
# Escherichia coli [28] = experiment: Genotoxicity in Escherichia coli WP2uvrA assessed as number of revertants per plate at 500 ug/plate in presence of rat liver S9 fraction by Ames test (reference value: 42 +/- 6); format: toxicity
compound,measurement,setting,value
Cc1c(Oc2cnc(C(=O)NCCO)cn2)ccc2c1B(O)OC2,Activity,Rattus norvegicus [1],Non-Toxic
Cc1c(Oc2cnc(C(=O)NC(C)CO)cn2)ccc2c1B(O)OC2 (stereo not drawn),survival at 1 mg/kg,Plasmodium berghei [2],100%
same,survival at 0.3 mg/kg,Plasmodium berghei [3],20%
same,survival at 1 mg/kg,Plasmodium berghei [4],20%
Cc1c(Oc2cnc(C(=O)N3CC(O)(C(C)C)C3)cn2)ccc2c1B(O)OC2,survival at 11 mg/kg,Plasmodium berghei [5],20%
Cc1c(Oc2cnc(C(=O)N3CC(C)(O)C3)cn2)ccc2c1B(O)OC2,Activity,Salmonella typhimurium [6],10
same,Activity,Escherichia coli [7],55
same,Activity,Salmonella typhimurium [8],13
same,half-life,[9],6.9 h
same,Activity,Lymphocyte [10],0.5%
same,Activity,Escherichia coli [11],43
same,Activity,Salmonella typhimurium [12],9
same,Activity,Salmonella typhimurium [13],13
same,IC50,Plasmodium falciparum [14],60 nM
same,Activity,Rattus norvegicus [15],0.1%
same,Activity,Rattus norvegicus [16],-12%
same,Activity,Salmonella typhimurium [17],132
same,Activity,Lymphocyte [18],13%
same,Activity,Salmonella typhimurium [19],15
same,clearance,[20],3.88 mL/min/kg
same,Activity,Lymphocyte [21],0.81%
same,Activity,Plasmodium falciparum [22],Active
same,Activity,Escherichia coli [23],26
same,AUC(0-inf),[24],168 µg·h/mL
same,Activity,Salmonella typhimurium [25],13
same,Activity,Rattus norvegicus [26],-4%
same,Activity,Lymphocyte [27],1.18%
same,Activity,Escherichia coli [28],35
